Molecules are shown by their SMILES. Activity calls are given as the source filed them. The rule behind the calls is not given here.

One may read the inhibition as the drop in the measured response relative to a control, in per cent. What is called IC50 is the concentration that inhibits the measured activity by half.

Assay [1] relates to HeLa. Put plainly: Antiproliferative activity against human HeLa cells assessed as median dose after 24 hrs. Type of assay: functional. In short, it runs like this:
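HeLa cells treated for 24 h with each agent alone and in combinations. The median dose (Dm) was taken from the median dose plot, and combination index was computed as CI = (D)1/(Dx)1 + (D)2/(Dx)2.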

For assay [2], the species on record is Homo sapiens. Briefly: Inhibition of microtubule (unknown origin) assembly at 1 uM incubated for 15 mins prior to GTP addition measured for 30 mins by 90 degree light scattering-based fluorescence spectrophotometric method. In short, it runs like this: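 MAP-rich tubulin (1 mg/mL) was preincubated with 1, 3, 5 or 10 μM in PEM buffer (25 mM Pipes pH 6.8, 3 mM MgCl2, 1 mM EGTA) for 15 min on ice. GTP (1 mM) was then added and assembly monitored by 90° light scattering at 400 nm for 30 min at 37 °C.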

For assay [3], the system named is HeLa. Briefly: Induction of apoptosis in human HeLa cells assessed as caspase-3 dependent PARP cleavage at 30 nM after 24 hrs by Western blot analysis. Type of assay: functional, cell-based. In a few lines:
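HeLa cells were treated with vehicle or 30 nM for 24 h and washed twice in PBS. Lysates were Western blotted with antibodies to JNK1, phospho-JNK, procaspase-3 and PARP.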
On the technique in general: A western blot detects proteins with antibodies after separation by electrophoresis.

Assay [4] concerns HeLa. Briefly: Induction of apoptosis in human HeLa cells assessed as apoptotic cells at 35 nM after 24 hrs by annexin V-FITC/propidium iodide staining-based FACS analysis. Type of assay: functional. In short, it runs like this: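 HeLa cells were exposed to 35 nM for 10 or 24 h, stained with annexin V and propidium iodide using a kit, and apoptotic cells were quantified by FACS. Nocodazole (700 nM) served as comparator.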

The subject of assay [5] is HeLa. Briefly: Induction of apoptosis in human HeLa cells assessed as late apoptotic cells at 30 nM after 24 hrs by annexin V/propidium iodide staining-based FACS flow cytometry. Type of assay: functional, cell-based. In short, it runs like this:
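HeLa cells were grown with vehicle (0.1% DMSO) or 7, 15 and 30 nM for 24 h and stained with an annexin V/propidium iodide kit. Stage was scored as annexin V-positive with weak PI (early/mid) or positive for both (late).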
(Flow cytometry measures light scatter and fluorescence of single cells or particles in a stream.)

In assay [6] the test system is HeLa. Put plainly: Inhibition of microtubule-kinetochore tension in human HeLa cells assessed as BubR1 accumulation at kinetochoric region at 15 to 45 nM after 24 hrs by Hoechst 33258 dye-based Hec1 staining assay. Type of assay: cell-based.
Assay [7] concerns MCF7. Put plainly: Inhibition of microtubule (unknown origin) dynamics in GFP-tubulin transfected human MCF7 cells assessed as microtubule growth time at 15 nM by confocal laser scanning microscopy (reference value: 37 +/- 6 %). Type of assay: cell-based. Also on record: scale not given: the % may be the effect or the level left. In short, it runs like this: (§1)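 EGFP-tubulin-transfected MCF-7 cells grown in EMEM with 10% FBS at 37 °C in 5% CO2, exposed to 15 nM compound (DMSO vehicle) or vehicle. Individual microtubules were followed by time-lapse confocal laser scanning microscopy and life-history traces were recorded. Kinetic parameters were derived from these traces, 20 microtubules per condition. Significance was tested by one-way ANOVA.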

Assay [8] has as its system MCF7. Briefly: Inhibition of microtubule (unknown origin) dynamics in GFP-tubulin transfected human MCF7 cells assessed as microtubule shortening time at 15 nM by confocal laser scanning microscopy (reference value: 27 +/- 8 %). Type of assay: cell-based. On the set-up: scale not given: the % may be the effect or the level left. In a few lines:
as §1

The subject of assay [9] is MCF7. Briefly: Inhibition of microtubule (unknown origin) dynamics in GFP-tubulin transfected human MCF7 cells assessed as microtubule shortening rate at 15 nM by confocal laser scanning microscopy (reference value: 16.4 +/- 5 um/min). Type of assay: cell-based. In a few lines: as §1
In assay [10] the test system is MCF7. Briefly: Inhibition of microtubule (unknown origin) dynamics in GFP-tubulin transfected human MCF7 cells assessed as decrease in microtubule growth rate at 15 nM by confocal laser scanning microscopy relative to control. Type of assay: cell-based. In a few lines: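 EGFP-tubulin transfected MCF-7 cells were treated with vehicle or 15 nM, and individual microtubules were tracked by confocal laser scanning microscopy, 20 microtubules per condition. Life-history parameters were derived as previously described. Significance was tested by one-way ANOVA.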

In assay [11] the test system is MCF7. Put plainly: Induction of mitotic microtubule depolymerization in human MCF7 cells at 15 nM after 48 hrs by Hoechst 33258 dye-based fluorescence microscopy. Type of assay: cell-based.
Assay [12] relates to HeLa. Put plainly: Induction of interphase microtubule depolymerization in human HeLa cells at 35 nM after 3 hrs by Hoechst 33258 dye-based fluorescence microscopy. Type of assay: cell-based. In short, it runs like this: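 HeLa cells were given a brief 3 h exposure to 35 nM. Interphase microtubules were then immunostained and examined by fluorescence microscopy.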
Assay [13] deals with HeLa. Briefly: Induction of mitotic microtubule depolymerization in human HeLa cells at 15 nM after 24 hrs by Hoechst 33258 dye-based fluorescence microscopy. Type of assay: cell-based.
Assay [14] deals with HeLa. Briefly: Antimitotic activity in human HeLa cells assessed as increase in phosphohistone H3 (Ser10) positive cell population at 7 nM after 24 hrs by fluorescence microscopic analysis (reference value: 3 +/- 0.3 %). Type of assay: functional.
Assay [15] relates to HeLa. Briefly: Inhibition of mitosis in human HeLa cells assessed as mitotic index ratio at 30 nM after 24 hrs by Hoechst 33258 DNA staining assay (reference value: 3.2). Type of assay: functional. In short, it runs like this:
(§2)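 HeLa cells were treated with vehicle or 7, 15 or 30 nM compound for 24 or 48 h. DNA was stained with Hoechst 33258, and mitotic cells were counted by fluorescence microscopy to give the mitotic index, compared against vehicle-treated cells.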

Assay [16] concerns HeLa. Briefly: Inhibition of mitosis in human HeLa cells assessed as mitotic index ratio at 7 nM after 24 hrs by Hoechst 33258 DNA staining assay (reference value: 3.2). Type of assay: functional. In short, it runs like this:
as §2

The species entered for assay [17] is Homo sapiens. Put plainly: Inhibition of microtubule (unknown origin) GTPase activity using GTP as substrate assessed as reduction of inorganic phosphate release at 10 uM incubated for 10 mins prior to substrate addition measured after 10 mins by ammonium molybdate malachite green assay relative to control. In short, it runs like this: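 GTP (1 mM) was added and the mixture polymerized at 37 °C for 10 min. Reactions were stopped with perchloric acid, and released phosphate was measured by ammonium molybdate–malachite green.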

In the next assay the target is Tubulin (Homo sapiens) (UniProt P68371+Q9H4B7+P0DPH7+P68366+Q13509+Q71U36+P04350+Q3ZCM7+P07437+P68363+Q9BQE3+Q6PEY2+Q13885+Q9BVA1+Q9BUF5). Put plainly: Induction of tubulin (unknown origin) dimer aggregation at 10 uM after 20 mins by transmission electron microscopy. Type of assay: protein-complex assay. In short, it runs like this: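 Goat brain tubulin (10 μM) was preincubated with 5 or 10 μM on ice for 20 min, then polymerized with 1 mM GTP at 37 °C in glutamate assembly buffer. Polymers were fixed in 0.5% glutaraldehyde, negatively stained with 2% uranyl acetate, and imaged by transmission EM.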

Assay [18] in a line: (§3) Inhibition of goat brain tubulin polymerization incubated for 20 mins prior to GTP addition measured for 30 mins by 90 degree light scattering-based fluorescence spectrophotometric method. Also on record: species or system Capra hircus. In short, it runs like this:
(§4)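 Goat brain tubulin (10 μM) was preincubated with compound (5 μM; or 1, 5, 7, 10 μM) in 1 M monosodium glutamate, 3 mM MgCl2, 1 mM EGTA, 25 mM Pipes pH 6.8 on ice for 20 min. GTP (1 mM) was then added and assembly followed by 90° light scattering at 400 nm for 30 min at 37 °C. Experiment run twice.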

The species named for another assay is Capra hircus. Described as §3. In short, it runs like this: as §4
Assay [19] deals with HeLa. Put plainly: Cytotoxicity against human HeLa cells after 24 to 48 hrs by trypan blue assay. Type of assay: functional, cell-based. In a few lines: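 Cells were seeded at 1 × 10^5 cells/mL, grown 24 h at 37 °C in 5% CO2, then given vehicle (0.1% DMSO) or 1–80 nM for a further 24 or 48 h. Attached plus floating cells were counted after trypan blue staining. Percent inhibition was plotted against concentration to give IC50. Average of three independent experiments.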

As for `CC[C@H](C)[C@@H]([C@@H](CC(=O)NC[C@H]1O[C@H](C(=O)NCCc2ccccc2)[C@@H](OC)[C@@H]1OC)OC)N(C)C(=O)[C@@H](NC(=O)[C@@H](NC)C(C)C)C(C)C`, the Activity came to 8.9 nM in the assay on HeLa [1]; 65.3% in the assay on HeLa [4]; 21% with MCF7 [7]; 19% in the assay with MCF7 [8]; 12 um/min with MCF7 [9]; 6.6% with HeLa [14]. In addition, the inhibition in the assay listed under Homo sapiens [2] is 13%; in the assay on MCF7 [10], 27%; in the assay listed under Homo sapiens [17], 50%; in the assay filed under Capra hircus, “Dose-dependent effect”. The outcome in the assay on HeLa [3], with HeLa [5], in the assay with HeLa [6], in the assay with MCF7 [11], in the assay with HeLa [12] and in the assay with HeLa [13] was Active. Besides, at Tubulin (Homo sapiens), the outcome was Active. Besides, the figures for the Ratio in the assay on HeLa [15] and with HeLa [16] were 12 and 6, respectively. The IC50 in [18] amounted to 6 µM; with HeLa [19] it was 0.0068 µM.
